{"data": "Results collected from several papers", "target": "Microtubule-associated serine/threonine-protein kinase 1 (MAST1, Homo sapiens, UniProt Q9Y2H9)", "note": "Lines come from different studies, so protocols differ."}
{"Compound": "CC(=O)N1CCC(c2ccc(C(=O)NC3=NCCN3)cc2C(F)(F)F)CC1", "test": "cell-free assay, competition with immobilised ligand", "setting": "1 µM", "remaining binding [%]": 87}
{"Compound": "CN(CCCC(F)(F)F)c1nccc(-c2cnn3ncccc23)n1", "test": "binding", "setting": "1 µM", "remaining binding [%]": 100}
{"Compound": "Nc1ncc2c(n1)-c1c([nH]c3ccc(C#CC4CC4)cc13)CCCC2", "test": "binding, competition with immobilised ligand", "setting": "1 µM", "remaining binding [%]": 62}
{"Compound": "CCCOc1ccc([C@@H]2[C@@H](C(=O)O)[C@H](c3ccc4c(c3)OCO4)CN2CC(=O)Nc2c(CC)cccc2CC)cc1", "test": "cell-free assay, competition with immobilised ligand", "setting": "1 µM", "remaining binding [%]": 100}
{"Compound": "O=C(c1ccc(Nc2nccc(-c3cc4ccccc4s3)n2)cc1)N1CCC(N2CCCC2)CC1", "test": "binding, competition with immobilised ligand", "setting": "1 µM", "remaining binding [%]": 53}
{"Compound": "COc1cnc(Nc2cccc(S(N)(=O)=O)c2)nc1N1CCN(c2ccccc2)CC1", "test": "binding, competition with immobilised ligand", "setting": "1 µM", "remaining binding [%]": 69}
{"Compound": "c1cncc(-c2cccc(Nc3nccc(NC4CCCCC4)n3)c2)c1", "test": "binding, competition with immobilised ligand", "setting": "10 µM", "remaining binding [%]": 95}
{"Compound": "COc1ccc2cc(OCC3(C(=O)O)CN(C(=O)c4ccc(F)cc4)C3)ccc2c1", "test": "cell-free assay, competition with immobilised ligand", "setting": "1 µM", "remaining binding [%]": 100}
{"Compound": "CN(C)c1ncc(F)c(-c2cnn3ncccc23)n1", "test": "binding", "setting": "1 µM", "remaining binding [%]": 96}
{"Compound": "O=C(c1ccc(Nc2ncc(Cl)c(-c3ccc(Cl)s3)n2)cc1)N1CCC(N2CCCC2)CC1", "test": "binding, competition with immobilised ligand", "setting": "1 µM", "remaining binding [%]": 16}
{"Compound": "O=C(Nc1cccnn1)N1CC(C/C=C/c2cncc(Oc3ccc(C(F)(F)F)cn3)n2)C1", "test": "cell-free assay, competition with immobilised ligand", "setting": "1 µM", "remaining binding [%]": 58}
{"Compound": "CC1CCCN1c1nccc(-c2cnn3ncccc23)n1 (stereo not drawn)", "test": "binding", "setting": "1 µM", "remaining binding [%]": 100}
{"Compound": "O=C(c1ccc(Nc2ncc(Cl)c(-c3cc4ccccc4s3)n2)cc1)N1CCC(N2CCCC2)CC1", "test": "binding, competition with immobilised ligand", "setting": "1 µM", "remaining binding [%]": 52}
{"Compound": "C=CC(=O)N1CCC(C(=O)NCC(=O)N2CCN(c3nc(-c4cnc(N)nc4C(F)F)nc(N4CCOCC4)n3)CC2)CC1", "test": "binding, competition with immobilised ligand", "setting": "1 µM", "remaining binding [%]": 100}
{"Compound": "O=C(Nc1c[nH]nc1C(=O)NC1CCNCC1)c1cc(F)cc(F)c1", "test": "binding, competition with immobilised ligand", "setting": "1 µM", "remaining binding [%]": 100}
{"Compound": "c1cnn2ncc(-c3ccnc(N4CCC45COC5)n3)c2c1", "test": "binding", "setting": "1 µM", "remaining binding [%]": 55}
{"Compound": "CCC(=O)N[C@@H]1CC[C@H](C(=O)N(C)c2ccc(-c3nc4ccccc4o3)cc2)C1", "test": "cell-free assay, competition with immobilised ligand", "setting": "1 µM", "remaining binding [%]": 94}
{"Compound": "N[C@H]1CCN(c2nccc(-c3cnn4ncccc34)n2)C1", "test": "binding", "setting": "1 µM", "remaining binding [%]": 100}
{"Compound": "C[C@@H](c1ccc(-n2cnc3c(N)ncnc32)cc1)N1CCc2nn(C)c(Cc3ccccc3)c2C1=O", "test": "binding, competition with immobilised ligand", "setting": "0.1 µM", "remaining binding [%]": 40}
{"Compound": "C[C@H]1CCN(c2nccc(-c3cnn4ncccc34)n2)C1", "test": "binding", "setting": "1 µM", "remaining binding [%]": 82}
{"Compound": "CN([C@@H]1CCc2c(CC(=O)O)c3ccccc3n2C1)S(=O)(=O)c1ccc(F)cc1", "test": "cell-free assay, competition with immobilised ligand", "setting": "1 µM", "remaining binding [%]": 100}
